Each structure is given as a SMILES string. A value given as a limit tells only on which side of the number the result lay.

Experiment [1] deals with T1, HPr kinase/phosphorylase (Bacillus subtilis (strain 168)) (UniProt O34483).
T1 sequence (whole entry): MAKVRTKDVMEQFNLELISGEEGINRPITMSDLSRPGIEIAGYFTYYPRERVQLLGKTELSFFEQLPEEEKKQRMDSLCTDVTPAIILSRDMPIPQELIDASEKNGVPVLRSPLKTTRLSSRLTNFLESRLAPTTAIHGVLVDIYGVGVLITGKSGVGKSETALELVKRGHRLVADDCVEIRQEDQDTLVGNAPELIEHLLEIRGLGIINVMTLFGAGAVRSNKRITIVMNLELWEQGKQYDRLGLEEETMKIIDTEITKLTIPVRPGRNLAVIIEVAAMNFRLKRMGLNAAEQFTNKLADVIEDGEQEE
Nature of the experiment: Percent inhibition of Histidine containing protein K in kinase assay with histidine containing protein at 100 uM. The gist of the method:
(§1)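 Single-point kinase test at 10 and 100 µM final compound. HPr(His)6 (10 µM) is phosphorylated by 100 nM B. subtilis HPrK/P(Trx-His6-S-tag) with 0.5 mM [γ-32P]ATP, 5 mM MgCl2, 2 mM FBP, 0.1% BSA, 50 mM Tris pH 8; 37 °C, 10 min. 32P incorporation measured on P81 paper by scintillation.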

Experiment [2] concerns the target T1, HPr kinase/phosphorylase (Bacillus subtilis (strain 168)). As to the kind of experiment: Percent inhibition of Histidine containing protein K in kinase assay with histidine containing protein at 10 uM. Put shortly: as §1
Experiment [3] concerns the target HPr kinase/phosphorylase (Bacillus subtilis) (UniProt O34483). Nature of the experiment: Effective concentration for inhibition of HPr kinase/phosphorylase in kinase assay.
Experiment [4] can be described thus: Hill slope for the compound was measured for inhibition of histidine containing protein kinase assay. Put shortly: (§2)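 B. subtilis HPrK/P(Trx-His6-S-tag) kinase, 100 nM, added last to start the reaction with 10 µM HPr(His)6 or Crh(His)6, 0.5 mM [γ-32P]ATP, 5 mM MgCl2, 2 mM FBP, 0.1% BSA, 50 mM Tris pH 8, 10% DMSO; 37 °C, 10 min. Read-out is P81 paper capture, H3PO4 washes and scintillation counting. Thirteen serial inhibitor concentrations, typically in triplicate; EC50 and Hill coefficient from nonlinear regression.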

Experiment [5] is described as follows: Hill slope for the compound was measured for inhibition of Crh kinase assay.
In a further experiment the target is T2, HPr kinase/phosphorylase (Bacillus subtilis (strain 168), UniProt O34483).
T2 sequence (O34483 whole entry): T1 sequence (whole entry)
Nature of the experiment: Inhibition of histidine containing protein in kinase assay. The gist of the method: as §2

The target in experiment [6] is T1, HPr kinase/phosphorylase (Bacillus subtilis (strain 168)). As to the kind of experiment: Percent inhibition of Histidine containing protein K/P in kinase assay. The conditions noted are these: concentration not given here. Further details: concentration or dose not given beside the values.
For experiment [7] the target is unchanged. Nature of the experiment: Percent inhibition of Histidine containing protein K in kinase assay at 10 uM. The gist of the method: as §1
The target is the same in experiment [8]. Nature of the experiment: Percent inhibition of Histidine containing protein K in kinase assay at 100 uM. Put shortly: as §1

With `Nc1n(Cc2ccccc2)c2ccccc2[n+]1CCCCCC(=O)[O-]`, the inhibition (in general, the drop in the measured response relative to a control, in per cent) in experiment [1] worked out at 10%; in experiment [2] it was 3%.
For `Nc1n(Cc2ccccc2)c2ccccc2[n+]1CCCCC[n+]1c(N)n(Cc2ccccc2)c2ccccc21`, the EC50 (usually the concentration at which the effect is half-maximal) came to 210 µM in experiment [3] and 93 µM on HPr kinase/phosphorylase. Also, the Activity in experiment [4] and in experiment [5] was 1.3 each time.
Consider `CC(C)(C)OC(=O)NCCC[n+]1c(N)n(Cc2ccccc2)c2ccccc21`, for which the inhibition in experiment [1] stood at 12%; in experiment [2], 18%.
For the compound `Nc1sc2ccccc2[n+]1CCCCCCCCCCCC[n+]1c(N)sc2ccccc21`, the inhibition in experiment [6] is less than 5%.
As for `Nc1n(Cc2ccccc2)c2ccccc2[n+]1CCCCCNCc1ccccc1`, the inhibition in experiment [1] turned out to be 53%; in experiment [2], 12%.
`Nc1c2ccccc2cc[n+]1CCCCCCCCCCCC[n+]1ccc2ccccc2c1N` returned an inhibition in experiment [6] of less than 5%.
`Nc1n(Cc2ccccc2)c2ccccc2[n+]1CCCO`: the inhibition in experiment [1] stood at 6%; in experiment [2], 4%.
In experiment [6], `Nc1cc2c(n[n+]1CCCCCCCCCCCC[n+]1nc3c(cc1N)-c1ccccc1CC3)CCc1ccccc1-2` registered an inhibition of less than 5%.
Take `NCCCCCC[n+]1c(N)n(Cc2ccccc2)c2ccccc21`: the values for the inhibition in [1] and in experiment [2] were 33% and 12%, respectively.
On to `CCCCCCCCCCCC[n+]1c(N)n(CCCc2ccccc2)c2ccccc21`, for which the inhibition in experiment [1] is 96%; in [2] it was 38%.
In the same order, the values of `Nc1n(Cc2ccccc2)c2ccccc2[n+]1CCCCCCCCCCCCNC1CCCCC1` are 93% and 11%.
With `NCCCCCCCCCCC[n+]1c(N)n(Cc2ccccc2)c2ccccc21`, the inhibition amounted to 62% in experiment [1] and 24% in experiment [2].
As to `CNC(=O)C[n+]1c(N)n(Cc2ccccc2)c2ccccc21`, the inhibition in experiment [1] and in experiment [2] was 7% throughout.
On to `CC(C)(C)OC(=O)NCCCCCCCCCCC[n+]1c(N)n(Cc2ccccc2)c2ccccc21`, for which the results for the inhibition in experiment [1] and in experiment [2] were 96% and 14%, respectively.
As for `c1c[n+](CCCCCCCCCCCC[n+]2cc[nH]c2)c[nH]1`, the inhibition in experiment [6] is less than 5%.
Consider `NCCC[n+]1c(N)n(Cc2ccccc2)c2ccccc21`, for which the inhibition is 24% in [1] and 18% in experiment [2].
`Nc1n(Cc2ccccc2)c2ccccc2[n+]1CCCCCCO`: the inhibition in experiment [1] is 5%; in experiment [2] it was 13%.
In the case of `Nc1cccc[n+]1CCCCCCCCCCCC[n+]1ccccc1N`, in experiment [6], the inhibition is less than 5%.
As for `CCCCCCCCCCCC[n+]1c(N)n(Cc2ccc(OC)cc2)c2ccccc21`, the figures for the inhibition in experiment [1] and in experiment [2] were 95% and 34%, respectively.
For `Nc1n(Cc2ccccc2)c2ccccc2[n+]1CC(=O)Nc1ccccc1`, the inhibition in experiment [1] is 16%; in experiment [2], 13%.
On to `Nc1n(Cc2ccccc2)c2ccccc2[n+]1CCCCCCCCN1CCN(c2ccccc2)CC1`, for which the inhibition in experiment [1] was determined as 86%; in [2] it was 33%.
For the compound `Nc1n(Cc2ccccc2)c2ccccc2[n+]1CC(=O)[O-]`, the inhibition in [1] turned out to be 3%; in experiment [2] it was 2%.
For the compound `Nc1n(Cc2ccccc2)c2ccccc2[n+]1CCCCCCCC[n+]1c(N)n(Cc2ccccc2)c2ccccc21`, the EC50 was 71 µM in experiment [3] and 20 µM at HPr kinase/phosphorylase. Besides, the values for the Activity in [4] and in experiment [5] were 1.1 and 2.2, respectively.
With `CCCCCCCCCCCC[n+]1c(N)n(Cc2ccc(Cl)cc2)c2ccccc21`, the inhibition turned out to be 21% in [1] and 17% in experiment [2].
Turning to `Nc1n(Cc2ccccc2)c2ccccc2[n+]1CCCCCCCCCCC(=O)[O-]`, the inhibition in experiment [1] is 39%; in experiment [2] it was 2%.
With `CC(C)(C)OC(=O)NCCCCCC[n+]1c(N)n(Cc2ccccc2)c2ccccc21`, the inhibition in experiment [1] was found to be 14%; in experiment [2] it was 9%.
For `CCCCCCCC[n+]1c(N)n(Cc2ccccc2)c2ccccc21`, the inhibition in experiment [1] was 55%; in experiment [2], 9%.
In the same order, the values of `Nc1n(Cc2ccccc2)c2ccccc2[n+]1CCCCCCCCCCCCN1CCN(c2ccccc2)CC1` are 96% and 41%.
Consider `CCCCCCCCCCCC[n+]1c(N)n(Cc2ccc(C)cc2)c2ccccc21`, for which the values for the inhibition in experiment [1] and in experiment [2] were 23% and 0%, respectively.
Regarding `CCCCCCCCCCCC[n+]1c(N)n(CCc2ccccc2)c2ccccc21`, the inhibition came to 98% in experiment [1] and 0% in experiment [2].
For `Nc1n(Cc2ccccc2)c2ccccc2[n+]1CCCCCCCCCCCO`, the inhibition in [1] was 37%; in experiment [2], 9%.
With `Nc1n(Cc2ccccc2)c2ccccc2[n+]1CCCCCCCCCCCCNCc1ccccc1`, the values for the inhibition in experiment [1] and in experiment [2] were 96% and 50%, respectively.
On to `Nc1n(Cc2ccccc2)c2ccccc2[n+]1CCCCCCCCCCCCNc1ccccc1`, for which the inhibition is 96% in experiment [1] and 46% in [2].
Regarding `Nc1n(Cc2ccccc2)c2ccccc2[n+]1CCCCCN1CCN(c2ccccc2)CC1`, the inhibition in experiment [1] was determined as 34%; in [2] it was 13%.
For the compound `NC(=O)CCCCC[n+]1c(N)n(Cc2ccccc2)c2ccccc21`, the inhibition in [1] amounted to 11%; in [2], 3%.
On to `CCCCCCCCCCCC[n+]1c(N)n(Cc2ccccc2)c2ccccc21`, for which the inhibition in [7] amounted to 18%; in [8], 90%. The EC50 in experiment [3] was found to be 32 µM; on HPr kinase/phosphorylase, 29 µM. In addition, the figures for the Activity in experiment [4] and in [5] were 5.3 and 6.4, respectively.
Turning to `CCCCC[n+]1c(N)n(Cc2ccccc2)c2ccccc21`, the inhibition in experiment [1] was determined as 32%; in experiment [2], 12%.
As to `Nc1ncnc2c1ncn2[C@@H]1O[C@H](COP(=O)(O)OP(=O)(O)O)[C@@H](O)[C@H]1O` [ADENOSINE DIPHOSPHATE], the values for the concentration giving a half-maximal response (EC50) (in [3]; at HPr kinase/phosphorylase) were 7400 µM and 4300 µM, respectively. Further, the results for the Activity in experiment [4] and in experiment [5] were 0.9 and 1.4, respectively.
With `Cn1c(N)[n+](CCCCCCCCCCCC[n+]2c(N)n(C)c3ccccc32)c2ccccc21`, the inhibition in experiment [6] is 64%.
With `Nc1n(Cc2ccccc2)c2ccccc2[n+]1Cc1ccccc1`, the inhibition in experiment [1] was 33%; in [2], 13%.
The corresponding values for `Nc1n(Cc2ccccc2)c2ccccc2[n+]1CCCCCCCCCCCCN1CCOCC1` are 90% and 31%.
For `CCC[n+]1c(N)n(Cc2ccccc2)c2ccccc21`, the inhibition was found to be 14% in experiment [1] and 13% in [2].
Regarding `CCCCCCCCCCCC[n+]1c(N)n(Cc2ccc(Cl)c(Cl)c2)c2ccccc21`, the inhibition was 51% in experiment [1] and 9% in experiment [2].
For the compound `CN1CCN(CCCCCCCCCCCC[n+]2c(N)n(Cc3ccccc3)c3ccccc32)CC1`, the inhibition came out at 93% in [1] and 35% in experiment [2].
For `Nc1n(Cc2ccccc2)c2ccccc2[n+]1CCCCCCCCCCCCN1C(=O)c2ccccc2C1=O`, the inhibition in experiment [1] was 97%; in [2] it was 40%.
For the compound `Nc1n(Cc2ccccc2)c2ccccc2[n+]1CCCc1ccccc1`, the inhibition in experiment [1] worked out at 20%; in [2], 11%.

(Values after ChEMBL document CHEMBL1137090, “Heterocyclic bis-cations as starting hits for design of inhibitors of the bifunctional enzyme histidine-containing protein kinase/phosphatase from Bacillus subtilis” (J Med Chem, 2004).)
